The source of these data is paper PMC10155261 (European journal of medicinal chemistry, 2022).

In data set [1] the test system is CFA-induced nociceptive hypersensitivity in rats. Put plainly: CFA-induced inflammatory pain model, von Frey mechanical nociception. It is filed as in vivo, Sprague-Dawley rats. The note with it: i.p.; for duration of effect in CFA model: 65 and 66 at 17.8 mg/kg, 2 at 32 mg/kg.
For data set [2], the system named is CCI-induced mechanical allodynia in rats. As to the kind of experiment: Chronic constriction injury. Conditions: i.p., 32 mg/kg. The class given is in vivo, Sprague-Dawley rats.
The subject of data set [3] is LPA5. Conditions: cAMP assay ref 31; cited from earlier work. (In general: Cyclic AMP is a second messenger, typically raised through Gs and lowered through Gi signalling.)
Data set [4] has as its target T1, hLPA5 (Homo sapiens, UniProt Q9H1C0). Put plainly: LPA5 calcium mobilization assay. The note with it: for fold less potent than 2: in both calcium mobilization and cAMP assays; for IC50, nM: RH7777-hLPA5 cells, against EC80 (30 nM) of hexadecyl LPA 16:0, mean ± SEM. The class given is cell-based. In outline:
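RH7777-hLPA5 cells were plated on poly-D-lysine at 20,000 cells/well in 0.2% FBS medium for 18–20 h at 37 °C. They were loaded 45 min with Calcium 5 dye in HBSS, 20 mM HEPES and 2.5 mM probenecid, pH 7.4. Eight test-compound concentrations were pre-incubated for 15 min at 37 °C, then hexadecyl LPA 16:0 EC80 (30 nM) was added at 10 s. Fluorescence (485/525 nm) was read every 1 s for 90 s. IC50 came from a three-parameter logistic fit of RFU. Duplicate determinations; two or at least three independent experiments.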
(In general: A change in cytosolic calcium serves as a functional read-out for many receptors and channels.)

For data set [5], the system named is LPA5. Conditions: SAR study of Kawamoto et al. ref 32; cited from earlier work.
Data set [6] addresses T1, hLPA5. Put plainly: LPA5 TR-FRET Lance Ultra cAMP assay. Conditions: for fold less potent than 2: cAMP assay. The class given is cell-based. For orientation: Time-resolved FRET reads energy transfer from a long-lived donor to a nearby acceptor.
Data set [7] deals with LPA1–LPA4 receptors. Put plainly: LPA1–LPA3 calcium mobilization. The class given is cell-based. Conditions: 10 μM in Ca2+ for LPA1–LPA3 and cAMP for LPA4. Summed up: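 Selectivity was tested with test compound at 10 μM. LPA1–LPA3 calcium mobilization was run externally in CHO cells over-expressing each receptor, under the provider's protocols. LPA4 was a TR-FRET cAMP assay in LPA4-overexpressing CHO cells, following the LPA5 cAMP method but against 250 nM hexadecyl LPA 16:0 (EC80).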

The subject of data set [8] is >50 GPCRs (NIMH Psychoactive Drug Screening Program panel). As to the kind of experiment: NIMH PDSP radioligand binding panel. The note with it: < 50% inhibition at 10 μM or pKi ≤ 6.
A short description of data set [9]: Metabolic stability in rat liver microsomes. The class given is in vitro ADME. The note with it: pH 7.4. In outline:
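Rat liver microsomes (0.5 mg/mL protein) were used in 100 mM potassium phosphate, pH 7.4, at 37 °C, with NADPH at 1 mM final. Samples were taken at 0, 5, 15, 30 and 45 min and quenched 1:1 in cold acetonitrile containing labetalol and glyburide. Parent was measured by LC-MS/MS, and half-life and in vitro clearance were calculated. Two independent experiments in duplicate.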

The nature of data set [10]: Bidirectional MDCK-MDR1 permeability. The class given is in vitro ADME. The note with it: dog, MDCK-MDR1, pH 7.4, Papp (B-to-A), MDCK-MDR1 Transwell, 10 μM. Summed up: (§1)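 MDCK-mdr1 cells (passage 5) were grown on polycarbonate Transwell supports for 3 days and rinsed with warm HBSS. They were pre-incubated 30 min at 37 °C in HBSS with 10 mM HEPES and 0.25% BSA, pH 7.4, then TEER was measured. Test compound at 10 μM went to the apical donor (A-to-B) or basolateral donor (B-to-A) side, at 37 °C with light agitation. Receiver was sampled at 30, 60 and 90 min and analysed by LC-MS/MS. Papp came from dQ/dt, area 1.12 cm2 and initial donor concentration. Atenolol and propranolol were references.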

Data set [11] deals with MDCK-mdr1 cells. As to the kind of experiment: Bidirectional MDCK-MDR1 permeability. The class given is in vitro ADME. Conditions: MDCK-MDR1 Transwell, 10 μM. In outline:
as §1

Data set [12] concerns P-glycoprotein (MDR1). Put plainly: Bidirectional MDCK-MDR1 permeability. It is filed as in vitro ADME. The note with it: dog, MDCK-MDR1, pH 7.4. Summed up: as §1
Data set [13] relates to LPA5. The note with it: read-out: IC50, binding to [^3H]LPA; literature value ref 8; cited from earlier work.

Where two headings read alike, the source gives them in different places.

T1 sequence (Q9H1C0 whole entry): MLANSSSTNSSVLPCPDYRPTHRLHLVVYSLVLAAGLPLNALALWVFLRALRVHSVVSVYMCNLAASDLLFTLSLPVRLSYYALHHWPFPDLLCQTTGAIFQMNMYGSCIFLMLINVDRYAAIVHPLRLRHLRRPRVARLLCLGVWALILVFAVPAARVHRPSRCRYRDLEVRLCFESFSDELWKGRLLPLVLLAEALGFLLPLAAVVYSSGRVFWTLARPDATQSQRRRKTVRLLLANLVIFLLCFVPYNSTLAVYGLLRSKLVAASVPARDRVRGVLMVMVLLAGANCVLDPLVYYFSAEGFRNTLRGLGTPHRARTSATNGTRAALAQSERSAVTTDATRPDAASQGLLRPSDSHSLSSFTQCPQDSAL

`COc1cc2c(C(=O)N3CCCCC3)cn(-c3noc4ccc(C)cc34)c(=O)c2cc1OC` [Compound 2, 6,7-Dimethoxy-2-(5-methylbenzo[d]isoxazol-3-yl)-4-(piperidine-1-carbonyl)isoquinolin-1(2H)-o-ne, reference compound]: the “effect on CFA-induced nociceptive hypersensitivity” value in [1] (32 mg/kg) is listed as “did not fully reverse the nociceptive hypersensitivity”. Moreover, the “duration of effect in CFA model” value in data set [1] is ~ 2 h. The “antinociceptive effect in CCI model” value in data set [2] was “full antinociceptive effects”. In addition, the IC50 in data set [3] is 38 nM. As to `CCN1CCc2ccc(-n3cc(C(=O)N4CCC(F)CC4)c4cc(OC)c(OC)cc4c3=O)cc21` [Compound 3, 2-(1-Ethylindolin-6-yl)-4-(4-fluoropiperidine-1-carbonyl)-6,7-dimethoxyisoquinolin-1(2H)-one, reference compound], the “fold less potent than 2” value in data set [4] is 2–3 fold. In [5], the IC50 is 120 nM. On to `COc1cc2c(C(=O)N(C)C)cn(-c3cccc(N(C)C)c3)c(=O)c2cc1OC` [Compound 10, 2-(3-(Dimethylamino)phenyl)-6,7-dimethoxy-N,N-dimethyl-1-oxo-1,2-dihydroisoquinoline-4-car-boxamide], for which the “IC50, nM” value in data set [4] is “inactive”. Still for that read-out and setting: to `COc1cc2c(C(=O)N(C)Cc3ccncc3)cn(-c3cccc(N(C)C)c3)c(=O)c2cc1OC` [Compound 11, 2-(3-(Dimethylamino)phenyl)-6,7-dimethoxy-N-methyl-1-oxo-N-(pyridin-4-ylmethyl)-1,2-dihydr-oisoquinoline-4-carboxamide] belongs “inactive”; to `COc1cc2c(C(=O)N3CCC3)cn(-c3cccc(N(C)C)c3)c(=O)c2cc1OC` [Compound 13, 4-(Azetidine-1-carbonyl)-2-(3-(dimethylamino)phenyl)-6,7-dimethoxyisoquinolin-1(2H)-one], “inactive”; to `COc1cc2c(C(=O)N3CCCC3)cn(-c3cccc(N(C)C)c3)c(=O)c2cc1OC` [Compound 14, 2-(3-(Dimethylamino)phenyl)-6,7-dimethoxy-4-(pyrrolidine-1-carbonyl)isoquinolin-1(2H)-one], “inactive”. In the case of `COc1cc2c(C(=O)N3CCC(F)CC3)cn(-c3cccc(N(C)C)c3)c(=O)c2cc1OC` [Compound 23, 2-(3-(Dimethylamino)phenyl)-4-(4-fluoropiperidine-1-carbonyl)-6,7-dimethoxyisoquinolin-1(2H-)-one], the “fold less potent than 2” value in data set [6] is listed as 4 – 10 fold. On to `COc1cc2c(C(=O)N3CCC(C#N)CC3)cn(-c3cccc(N(C)C)c3)c(=O)c2cc1OC` [Compound 24, 1-(2-(3-(Dimethylamino)phenyl)-6,7-dimethoxy-1-oxo-1,2-dihydroisoquinoline-4-carbonyl)piper-idine-4-carbonitrile], for which, in data set [6], the midpoint of inhibition, the IC50, lay at 2100 ± 300 nM and the “fold less potent than 2” value is recorded as 4 – 10 fold. In the case of `C#CC1CCN(C(=O)c2cn(-c3cccc(N(C)C)c3)c(=O)c3cc(OC)c(OC)cc23)CC1` [Compound 26, 2-(3-(Dimethylamino)phenyl)-4-(4-ethynylpiperidine-1-carbonyl)-6,7-dimethoxyisoquinolin-1(2-H)-one], the “fold more potent than the unsubstituted piperidine 15” value in data set [4] (calcium assay) is given as ~ 2 fold. Further, in [6], the IC50 is 890 ± 100 nM and the “fold less potent than 2” value is recorded as 4 – 10 fold. Consider `CN(C)c1cccc(-n2cc(C(=O)N3CCC(F)CC3)c3ccccc3c2=O)c1` [Compound 34, 2-(3-(Dimethylamino)phenyl)-4-(4-fluoropiperidine-1-carbonyl)isoquinolin-1(2H)-one], for which the “IC50, nM” value in data set [4] was “total loss of potency”. For the molecule `COc1cc2c(=O)n(-c3cccc(N(C)C)c3)cc(C(=O)N3CCC(F)CC3)c2cc1OCc1cccc2ccccc12` [Compound 44, 2-(3-(Dimethylamino)phenyl)-4-(4-fluoropiperidine-1-carbonyl)-7-methoxy-6-(naphthalen-1-ylm-ethoxy)isoquinolin-1(2H)-one], the “IC50, nM” value in [4] was “total loss of activity”.

In the case of `COc1cc2c(=O)n(-c3cccc(N(C)C)c3)cc(C(=O)N3CCC(F)CC3)c2cc1OCc1ccccn1` [Compound 45, 2-(3-(Dimethylamino)phenyl)-4-(4-fluoropiperidine-1-carbonyl)-7-methoxy-6-(pyridin-2-ylmeth-oxy)isoquinolin-1(2H)-one], in [4], the “IC50, nM” value is recorded as “total loss of activity”.

For the molecule `COc1cc2c(C(=O)N3CCCCC3)cn(-c3cccc(C(N)=O)c3)c(=O)c2cc1OC` [Compound 50, 3-(6,7-Dimethoxy-1-oxo-4-(piperidine-1-carbonyl)isoquinolin-2(1H)-yl)benzamide], the “IC50, nM” value in data set [4] is “completely inactive”. Same read-out and setting: to `COc1cc2c(C(=O)N3CCCCC3)cn(-c3cccc(C(=O)N(C)C)c3)c(=O)c2cc1OC` [Compound 51, 3-(6,7-Dimethoxy-1-oxo-4-(piperidine-1-carbonyl)isoquinolin-2(1H)-yl)-N,N-dimethylbenzamide] belongs “completely inactive”. As to `COc1cc2c(C(=O)N3CCCCC3)cn(-c3ccc4occ(C)c4c3)c(=O)c2cc1OC` [Compound 56, 6,7-Dimethoxy-2-(3-methylbenzofuran-5-yl)-4-(piperidine-1-carbonyl)isoquinolin-1(2H)-one], the “potency difference between cAMP and calcium mobilization assays” value in [6] was found to be 3.9 fold. For `COc1cc2c(C(=O)N3CCCCC3)cn(-c3ccc4ccn(C)c4c3)c(=O)c2cc1OC` [Compound 58, 6,7-Dimethoxy-2-(1-methyl-1H-indol-6-yl)-4-(piperidine-1-carbonyl)isoquinolin-1(2H)-one], the “potency difference between cAMP and calcium mobilization assays” value in data set [6] came to 7.2 fold. As for `COc1cc2c(C(=O)N3CCC(F)CC3)cn(-c3ccc4occ(C)c4c3)c(=O)c2cc1OC` [Compound 64, 4-(4-Fluoropiperidine-1-carbonyl)-6,7-dimethoxy-2-(3-methylbenzofuran-5-yl)isoquinolin-1(2H)-one], the “fold less potent than 3 and 66” value in [4] (calcium assay) is ~ 4 fold.

On to `COc1cc2c(C(=O)N3CCC(F)CC3)cn(-c3ccc4scc(C)c4c3)c(=O)c2cc1OC` [Compound 65, 4-(4-Fluoropiperidine-1-carbonyl)-6,7-dimethoxy-2-(3-methylbenzo[b]thiophen-5-yl)isoquinolin-1(2H)-one], for which, in [4], the “fold less potent than 2” value is 1.5–2 fold. In addition, the “potency difference between cAMP and calcium mobilization assays” value in data set [6] is recorded as 4.9 fold. Further, the “LPA1–LPA4 inhibition” value in [7] is recorded as under 50%. Moreover, in data set [8], the “affinity for panel receptors” value was “no significant affinity for most of the receptors”. Further, the CLint scaled at 0.75 h in [9] turned out to be 48.4 mL/min/kg. In [10], this molecule gave a Papp B→A at 90 min, 10 μM of 31.1 ×10⁻⁶ cm/s. The “Papp (B-to-A)” value in data set [11] is 30.4 10^−6 cm/s. Further, in [12], the efflux ratio at 90 min, 10 μM was under 2.5. In [1] (17.8 mg/kg), the “effect on CFA-induced nociceptive hypersensitivity” value is recorded as “markedly alleviated nociceptive hypersensitivity”. In data set [1], the “duration of effect in CFA model” value is listed as ~ 5 h.

As for `CCCCCCCCCCCCCCCCOC[C@@H](O)COP(=O)(O)O` [hexadecyl LPA 16:0, reference compound], in data set [6], the “potency difference between cAMP and calcium mobilization assays” value is “about 6 fold”. The IC50 in data set [13] is 7.5 nM.

By IC50 is commonly meant the concentration that gives 50% inhibition. By CLint scaled is commonly meant the rate of metabolic loss divided by the concentration. The term Papp B→A denotes how fast a substance crosses the layer from the basolateral side. Usually efflux ratio stands for a quotient of directional permeabilities that is used to spot active efflux.
